# Data published in ChEMBL document CHEMBL1139314, “Discovery and structure-activity relationships of 4-aminoquinazoline derivatives, a novel class of opioid receptor like-1 (ORL1) antagonists” (Bioorg Med Chem, 2009).
# pIC50, pKi: −log10 of the molar value. The source made the active and inactive calls. No cut-off for these calls is given here.
# Columns and labels:
# [1] = Selectivity ratio of Ki for rat mu opioid receptor to Ki for human ORL1 receptor
# Procedure, shortened: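 Membranes came from CHO-K1 cells expressing rat mu opioid receptor ([3H]diprenorphine; naloxone defines nonspecific binding) or human ORL1 ([3H]nociceptin; unlabeled nociceptin). Ki values were calculated by Cheng–Prusoff.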
# [2] = Displacement of [3H]nociceptin from human ORL1 receptor expressed in CHO-K1 cells; assay type: cell-based
# Procedure, shortened: (§1)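 Competition binding used membranes from stably transfected CHO-K1 cells. The radioligand was leucyl-[3H]nociceptin for ORL1 and [3H]diprenorphine for mu, delta and kappa. Nonspecific binding was defined with unlabeled nociceptin (ORL1), naloxone (mu), naltrindole (delta) or naloxone benzoylhydrazone (kappa). Incubation was 1 h at 25 °C in 50 mM Tris-HCl pH 7.8 with 5 mM MgCl2, 1 mM EGTA and 0.1% BSA. Samples were filtered on PEI-soaked GF/B filters and counted. Ki was derived by Cheng–Prusoff.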
# Mu-type opioid receptor [3] = biological target: Mu-type opioid receptor (Rattus norvegicus, UniProt P33535); assay: Displacement of [3H]diprenorphine from rat mu opioid receptor expressed in CHO-K1 cells; assay type: cell-based; procedure, shortened: as §1
# Mu-type opioid receptor [4] = biological target: Mu-type opioid receptor (Homo sapiens, UniProt P35372); assay: Displacement of [3H]diprenorphine from human mu opioid receptor expressed in CHO-K1 cells; assay type: cell-based; procedure, shortened: as §1
# [5] = biological target: Delta-type opioid receptor (Rattus norvegicus, UniProt P33533); assay: Displacement of [3H]diprenorphine from rat delta opioid receptor expressed in CHO-K1 cells; assay type: cell-based; procedure, shortened: as §1
# [6] = biological target: Kappa-type opioid receptor (Rattus norvegicus, UniProt P34975); assay: Displacement of [3H]diprenorphine from rat kappa opioid receptor expressed in CHO-K1 cells; assay type: cell-based; procedure, shortened: as §1
# CHO-K1 = assay: Antagonist activity at human ORL1 receptor expressed in CHO-K1 cells assessed as inhibition of forskolin-stimulated cAMP accumulation; assay type: functional, cell-based
# Procedure, shortened: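 CHO-K1 cells stably expressing human ORL1 were preincubated 5 min at 37 °C, 5% CO2, in Krebs-Henseleit solution (pH 7.4) with 0.5 mM IBMX. Forskolin (3 μM final) and test compound (1–1000 nM) were then added with or without nociceptin and incubated 10 min at 37 °C. Cells were lysed, and intracellular cAMP was measured by enzyme immunoassay the same day.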
# [7] = Antagonist activity at human ORL1 receptor expressed in CHO-K1 cells assessed as inhibition of cAMP accumulation
# Chain of Mu-type opioid receptor (Homo sapiens, UniProt P35372) (P35372 whole entry): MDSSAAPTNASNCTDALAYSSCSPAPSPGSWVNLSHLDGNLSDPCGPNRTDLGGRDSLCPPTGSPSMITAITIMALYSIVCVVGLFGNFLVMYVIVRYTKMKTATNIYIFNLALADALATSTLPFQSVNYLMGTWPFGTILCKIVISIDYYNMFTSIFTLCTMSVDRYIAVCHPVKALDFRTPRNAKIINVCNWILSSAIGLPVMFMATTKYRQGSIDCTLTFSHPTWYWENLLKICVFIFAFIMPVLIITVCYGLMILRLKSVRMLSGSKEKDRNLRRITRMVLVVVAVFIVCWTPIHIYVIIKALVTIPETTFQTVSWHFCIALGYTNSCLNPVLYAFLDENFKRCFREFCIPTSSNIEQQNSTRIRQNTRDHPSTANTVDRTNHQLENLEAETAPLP
# Chain of Mu-type opioid receptor (Rattus norvegicus, UniProt P33535) (P33535 whole entry): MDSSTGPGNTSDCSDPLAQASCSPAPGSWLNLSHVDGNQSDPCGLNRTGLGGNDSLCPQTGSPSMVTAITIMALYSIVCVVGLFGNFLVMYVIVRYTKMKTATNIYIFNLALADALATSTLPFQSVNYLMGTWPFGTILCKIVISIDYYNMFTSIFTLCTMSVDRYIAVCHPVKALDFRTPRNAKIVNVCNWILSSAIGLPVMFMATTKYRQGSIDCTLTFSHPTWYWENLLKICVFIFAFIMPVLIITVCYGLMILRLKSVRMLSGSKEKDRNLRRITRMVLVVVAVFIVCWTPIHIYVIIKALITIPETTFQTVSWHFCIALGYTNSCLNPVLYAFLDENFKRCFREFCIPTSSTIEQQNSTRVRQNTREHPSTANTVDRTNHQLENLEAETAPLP
# Chain of Kappa-type opioid receptor (P34975 whole entry): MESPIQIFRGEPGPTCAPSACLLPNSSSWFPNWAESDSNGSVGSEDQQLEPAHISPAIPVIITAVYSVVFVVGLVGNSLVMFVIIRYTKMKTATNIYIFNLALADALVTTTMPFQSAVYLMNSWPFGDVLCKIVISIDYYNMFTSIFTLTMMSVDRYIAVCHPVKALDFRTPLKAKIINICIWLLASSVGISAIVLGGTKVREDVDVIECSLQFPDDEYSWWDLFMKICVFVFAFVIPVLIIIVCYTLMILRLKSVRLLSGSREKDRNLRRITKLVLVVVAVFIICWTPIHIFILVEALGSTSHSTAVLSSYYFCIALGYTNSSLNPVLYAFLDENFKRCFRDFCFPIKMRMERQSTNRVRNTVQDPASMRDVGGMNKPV
# Chain of Delta-type opioid receptor (P33533 whole entry): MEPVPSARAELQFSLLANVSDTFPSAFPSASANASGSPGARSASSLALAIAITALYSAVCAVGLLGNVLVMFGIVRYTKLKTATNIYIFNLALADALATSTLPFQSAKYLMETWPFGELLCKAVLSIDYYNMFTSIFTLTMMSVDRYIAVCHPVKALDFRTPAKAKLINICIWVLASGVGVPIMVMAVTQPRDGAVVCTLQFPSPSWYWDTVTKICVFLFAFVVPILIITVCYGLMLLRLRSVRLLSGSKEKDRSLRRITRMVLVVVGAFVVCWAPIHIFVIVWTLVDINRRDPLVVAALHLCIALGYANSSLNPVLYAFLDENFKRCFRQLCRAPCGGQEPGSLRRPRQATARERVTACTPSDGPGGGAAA
Structure (SMILES),Ratio Ki [1],pKi [2],pKi (Mu-type opioid receptor [3]),pKi (Mu-type opioid receptor [4]),pKi [5],pKi [6],Activity (CHO-K1),pIC50 [7]
Cc1ccc2nc(/C=C/c3ccc(Cl)cc3)nc(N[C@H]3CC[C@@H](NC(=N)N)CC3)c2c1,0.39,6.82,7.22,,,,,
Cc1ccc2nc(/C=C/c3ccc(Cl)cc3)nc(N[C@H]3CC[C@H](N)CC3)c2c1,0.37,6.10,6.52,,,,,
Cc1ccc2nc(NC(=O)c3ccc(Cl)cc3)nc(NC3CCCCC3NC(=N)N)c2c1 (racemic),,8.68,,6.51,5.40,5.92,,
Cc1ccc2nc(/C=C/c3ccc(Cl)cc3)nc(N[C@H]3CC[C@@H](N)CC3)c2c1,2.53,6.79,6.39,,,,,
Cc1cccc2nc(/C=C/c3ccc(Cl)cc3)nc(NCCCCCCN)c12,0.21,6.09,6.77,,,,,
Cc1ccc2nc(/C=C/c3ccc(Cl)cc3)nc(NCCCCN)c2c1,1.29,6.71,6.60,,,,,
Cc1ccc2nc(/C=C/c3ccc(Cl)cc3)nc(N[C@H]3CCCC[C@@H]3N)c2c1 (racemic),0.33,6.27,6.74,,,,,
Cc1ccc2nc(/C=C/c3ccc(Cl)cc3)nc(NCCCCCCN)c2c1,0.51,6.63,6.92,,,,,
NCCCCCCNc1nc(/C=C/c2ccc(Cl)cc2)nc2ccc(Cl)cc12,1.29,6.53,6.42,,,,,
"Cc1ccc2nc(NC(=O)c3ccc(Cl)cc3)nc(N[C@H]3CCCC[C@H]3NC(=N)N)c2c1 (single isomer, unassigned)",,6.85,,6.57,5.37,6.29,,
Cc1ccc2nc(/C=C/c3ccc(Cl)cc3)nc(N[C@H]3CCCC[C@H]3NC(=N)N)c2c1 (racemic),5.11,7.37,6.66,,,,,
CC(C)(C)c1ccc2nc(/C=C/c3ccc(Cl)cc3)nc(NCCCCCCN)c2c1,1.3,6.53,6.42,,,,,
Cc1ccc2nc(/C=C/c3ccc(Cl)cc3)nc(N[C@H]3CCCC[C@H]3N)c2c1 (racemic),0.75,6.70,6.82,,,,,
Cc1ccc2nc(/C=C/c3ccc(Cl)cc3)nc(NCCN)c2c1,0.25,6.01,6.62,,,,,
NCCCCCCNc1nc(/C=C/c2ccc(Cl)cc2)nc2ccccc12,0.47,6.42,6.74,,,,,
NCCCCCCNc1nc(/C=C/c2ccc(Cl)cc2)nc2cc3ccccc3cc12,3.08,6.88,6.39,,,,,
Cc1ccc2nc(/C=C/c3ccc(Cl)cc3)nc(NCCCCNC(=N)N)c2c1,14.4,6.80,5.64,,,,,
Cc1cccc2c(NCCCCCCN)nc(/C=C/c3ccc(Cl)cc3)nc12,1.42,6.19,6.03,,,,,
Cc1ccc2nc(/C=C/c3ccc(Cl)cc3)nc(NCCCCCCNC(=N)N)c2c1,3.37,7.05,6.52,,,,,
Cc1ccc2c(NCCCCCCN)nc(/C=C/c3ccc(Cl)cc3)nc2c1,0.48,6.38,6.70,,,,,
"Cc1ccc2nc(NC(=O)c3ccc(Cl)cc3)nc(N[C@@H]3CCCC[C@@H]3NC(=N)N)c2c1 (single isomer, unassigned)",,8.85,,6.48,5.44,5.62,inactive,7.77
